Type in all cases: functional, Canis lupus familiaris, Heart
Experiment [1] concerns Canis familiaris. Description: Antiarrhythmic activity in anesthetized acute myocardial infarction dog model assessed as normal ECG complexes at 0.5 mg/kg, iv administered 10 mins prior to infarction measured during 1-hr postinfarction period (reference value: 19%). In short, it runs like this:
(§1)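 Sclerosing agent (tetrafluorohexachlorobutane) injected into the anterior descending coronary artery to produce a multifocal ventricular arrhythmia. Single iv dose 10 min before infarction. Segmented ECG tracings over the 1 h after infarction were scored as the percentage of complexes of sinus origin (normal). Saline controls were run alongside.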

Experiment [2] relates to Canis familiaris. Briefly: Antiarrhythmic activity in iv dosed anesthetized acute myocardial infarction dog model assessed as protection against ventricular arrhythmia development administered 10 mins prior to infarction measured during 1-hr postinfarction period. In short, it runs like this:
as §1

Experiment [3] concerns Canis familiaris. Briefly: Antiarrhythmic activity in anesthetized acute myocardial infarction dog model assessed as normal ECG complexes at 1.25 mg/kg, iv administered 10 mins prior to infarction measured during 1-hr postinfarction period (reference value: 19%). In short, it runs like this:
as §1

Experiment [4] deals with Canis familiaris. Briefly: Antiarrhythmic activity in anesthetized acute myocardial infarction dog model assessed as normal ECG complexes at 0.25 mg/kg, iv administered 10 mins prior to infarction measured during 1-hr postinfarction period (reference value: 19%). In short, it runs like this: as §1
In experiment [5] the test system is Canis familiaris. Briefly: Antiarrhythmic activity in anesthetized acute myocardial infarction dog model assessed as normal ECG complexes at 2.5 mg/kg, iv administered 10 mins prior to infarction measured during 1-hr postinfarction period (reference value: 19%). A digest of the protocol: as §1
The mark [6] stands for this setting: Canis lupus familiaris, Heart, iv, read-out: ED75.

Consider `Br.CNCc1cccc(C(F)(F)C(F)(F)c2ccccc2)c1CNC`, for which the Activity in experiment [1] is 61%; in experiment [3] it was 65%; in experiment [4] it was 30%; in experiment [5], 92%. Besides, the ED75 in experiment [2] (setting [6]) turned out to be 1.3 mg/kg.
As to `Cl.NCc1ccccc1C(F)(F)C(F)(F)C(F)(F)c1ccccc1`, the ED75 in experiment [2] (setting [6]) was 1.8 mg/kg. The Activity in experiment [3] worked out at 68%; in experiment [4] it was 24%; in experiment [5] it was 83%.
Regarding `CNCc1ccccc1C(F)(F)C(F)(F)c1ccccc1.Cl`, the results for the Activity in experiment [1], in experiment [4] and in experiment [5] were 73%, 38% and 93%, respectively. The ED75 in experiment [2] (setting [6]) turned out to be 0.84 mg/kg.
As to `CNC(C)c1ccccc1C(F)(F)C(F)(F)c1ccccc1.O=C(O)C(O)C(O)C(=O)O` (single isomer, unassigned; (+)), the Activity in experiment [1] (0.5 mg/kg) was found to be 26%; in experiment [3], 72%. The ED75 in experiment [2] came out at 2 mg/kg.
On to `NCc1cc(F)ccc1C(F)(F)C(F)(F)c1ccccc1`, for which the Activity in experiment [1] is listed as 48%. For the same molecule, the ED75 in experiment [2] (setting [6]) came out at 0.5 mg/kg.
As for `Cc1c(CN)cccc1C(F)(F)C(F)(F)c1ccccc1.Cl`, in experiment [5], the Activity amounted to 49%.
Turning to `Cl.NCCc1ccccc1C(F)(F)C(F)(F)c1ccccc1`, the Activity in experiment [1] was determined as 27%; in experiment [5], 88%. For the same molecule, the ED75 in experiment [2] (setting [6]) turned out to be 2 mg/kg.
As to `CN(C)C(C)(C)c1ccc(C(F)(F)C(F)(F)c2ccccc2)cc1.Cl`, in experiment [2] (setting [6]), the ED75 was found to be 2.1 mg/kg. The Activity in experiment [3] came to 53%; in experiment [5] it was 83%.
For `CC(N)c1ccc(C(F)(F)C(F)(F)c2ccccc2)cc1.Cl` (stereo not given) the same measures were 4 mg/kg, 25% and 80%.
`CC(N)c1ccccc1C(F)(F)C(F)(F)c1ccccc1.O=C(O)/C=C\C(=O)O` (stereo not given): the Activity in experiment [1] is 43%; in experiment [3], 82%; in experiment [5], 87%. Besides, the ED75 in experiment [2] (setting [6]) came to 1.3 mg/kg.
With `CNC(C)c1ccccc1C(F)(F)C(F)(F)c1ccccc1.O=C(O)/C=C\C(=O)O` (stereo not given), the Activity in experiment [1] was 59%; in experiment [3], 91%; in experiment [4], 35%; in experiment [5], 88%. The ED75 in experiment [2] (setting [6]) came out at 0.88 mg/kg.
`CNC(C)(C)c1ccc(C(F)(F)C(F)(F)c2ccc(C)cc2)cc1.Cl`: the Activity in experiment [5] is on record as 67%.
With `CC(O)C(=O)O.NCc1ccccc1C(F)(F)C(F)(F)c1ccccc1CN`, the Activity came to 38% in experiment [1], 59% in experiment [3] and 71% in experiment [5]. The ED75 in experiment [2] (setting [6]) is 2.5 mg/kg.
Turning to `CC(C)(N)c1cccc(C(F)(F)C(F)(F)c2ccccc2)c1.Cl`, in experiment [2] (setting [6]), the ED75 stood at 2.7 mg/kg. The Activity in experiment [3] was determined as 45%; in experiment [5], 80%.
For the molecule `CNC(C)c1ccccc1C(F)(F)C(F)(F)c1ccccc1.O=C(O)C(O)C(O)C(=O)O` (single isomer, unassigned; (-)), the figures for the Activity in experiment [1] (0.5 mg/kg) and in experiment [4] were 84% and 44%, respectively. In experiment [2], the ED75 came to 0.48 mg/kg.
On to `Cl.FC(F)(c1ccccc1)C(F)(F)c1ccccc1CNCc1ccccc1`, for which the figures for the Activity in experiment [1] and in experiment [4] were 74% and 23%, respectively. Further, in experiment [2] (setting [6]), the ED75 turned out to be 0.84 mg/kg.
As to `Cl.NCc1ccc(C(F)(F)C(F)(F)c2ccccc2)cc1`, in experiment [5], the Activity is 37%.
For the molecule `Br.FC(F)(c1ccccc1)C(F)(F)c1cccc(CNCc2ccccc2)c1CNCc1ccccc1`, the Activity is on record as 65% in experiment [1], 98% in experiment [3] and 99% in experiment [5]. Moreover, the ED75 in experiment [2] (setting [6]) is 0.64 mg/kg.
Take `NCc1ccccc1C(F)(F)C(F)(F)c1ccc(F)cc1`: in experiment [2] (setting [6]), the ED75 was 3 mg/kg. For the same molecule, the figures for the Activity in experiment [3], in experiment [4] and in experiment [5] were 52%, 20% and 74%, respectively.
